Screening results as filed in PubChem.
MrgX1 antag: antagonists of human MrgX1 receptor. Q96LB2. AID 588676. B-score at 10 µM. MRGX1-HEK293 calcium flux, Fluo-4, BAM8-22 antagonism; stronger effect = lower value. 310,000 compounds, 1.3% hits;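 active = calcium-response B-score plate-corrected more than 3 library SD below zero, starting fluorescence within 5 deviations, no agonist response on first addition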;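 also: peak minus trough fluorescence over baseline after final BAM8-22 challenge near maximal dose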
Target sequence (Q96LB2 whole entry, looked up): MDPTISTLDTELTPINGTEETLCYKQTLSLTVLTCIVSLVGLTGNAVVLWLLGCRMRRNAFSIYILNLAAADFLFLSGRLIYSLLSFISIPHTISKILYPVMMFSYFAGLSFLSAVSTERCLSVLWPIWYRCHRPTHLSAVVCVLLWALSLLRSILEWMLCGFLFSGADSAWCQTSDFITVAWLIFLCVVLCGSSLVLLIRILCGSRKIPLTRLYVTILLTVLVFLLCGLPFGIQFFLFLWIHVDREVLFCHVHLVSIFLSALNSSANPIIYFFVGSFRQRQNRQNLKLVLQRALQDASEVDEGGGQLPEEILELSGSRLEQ
PHOSPHO1 inh: PHOSPHO1 (human) inhibition. recombinant PHOSPHO1, absorbance phosphatase assay. inhibition, % at 13.3 µM. 290,000 compounds, 1.1% hits. AID 1565; in the data active = inhibition above about 60%
MrgX1 allo act: allosterically activates human MrgX1 receptor signaling | Q96LB2 | MrgX1-HEK293, Fluo-4 calcium flux, FDSS; stronger effect = higher value | B-score at 10 µM | 310,000 compounds, 0.63% hits | AID 588675;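 active = plate-corrected calcium response at least 3 library SD above typical, normal starting fluorescence, not activating the receptor alone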;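 also: compound read alongside a low EC10 to EC30 dose of BAM8-22 agonist; peak minus trough fluorescence over baseline measured at the second addition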
RGS4 inh: inhibitors of human RGS4. P49798. HEK293 M3R/RGS4 inducible, Fluo-4 calcium flux; stronger effect = higher value; triggered by carbachol at its EC20. 310,000 compounds, 0.45% hits. B-score at 10 µM;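 active = B-score, a plate-corrected calcium signal, over three deviations above library mean, with baseline fluorescence within five deviations of library mean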;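 also: RGS4 expression induced by doxycycline in cells with stable M3 receptor; B-score is computed from the integrated fluorescence ratio over baseline after carbachol; higher B-score means a larger calcium signal and so more RGS4 inhibition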
Target sequence (P49798 whole entry, looked up): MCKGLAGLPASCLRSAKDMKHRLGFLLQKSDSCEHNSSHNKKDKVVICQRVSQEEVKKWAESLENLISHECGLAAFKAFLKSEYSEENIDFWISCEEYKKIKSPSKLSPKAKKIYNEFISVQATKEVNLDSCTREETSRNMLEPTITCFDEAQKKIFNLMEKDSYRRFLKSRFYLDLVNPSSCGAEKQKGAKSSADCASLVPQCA
MrgX1 agonist: agonists of human MrgX1 receptor; AID 588627; Q96LB2; 310,000 compounds, 0.44% hits; MrgX1-HEK293 cells, Fluo-4 calcium fluorescence, agonist mode; stronger effect = higher value; B-score at 10 µM;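 active = calcium response B-score plate-corrected fluorescence ratio at least 3 library SD, with starting fluorescence B-score inside 5 SD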
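Material: HEK293 cells stably expressing human MrgX1 receptor | Quantity: 15,000 cells per well | Times: Cells plated overnight, dye loaded 0.5 h 37 °C, 0.5 h room temperature | Measured by: Kinetic Fluo-4 NW fluorescence of intracellular calcium | Control set: Positive and negative controls per plate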
RGS4 act: potentiators or activators of RGS4; HEK293 M3R/inducible RGS4, carbachol calcium flux Fluo4; stronger effect = lower value; B-score at 10 µM; 310,000 compounds, 0.92% hits; AID 463111;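 active = B-score of the integrated calcium signal more than 4 SD below the library mean, with starting fluorescence not abnormally high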;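 also: negative B-score means reduced calcium response which marks RGS4 activation or potentiation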
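Test system: HEK293 cells with stable M3R and inducible RGS4; also added: carbachol at ECmax as muscarinic agonist stimulus; schedule: dye loading 30 min 37 °C, buffer rest 30 min RT; technique: kinetic calcium fluorescence imaging with Fluo4-AM dye, 2 µM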
RGS4 inh valid: validation of RGS4 inhibitors | calcium response, % at 10 µM | 1,700 compounds, 65% hits | HEK293 M3R/RGS4, carbachol calcium Fluo-4 fluorescence; carbachol added at its EC20; 0 = buffer wells, 100 = carbachol control | shares compounds with RGS4 inh | AID 492999;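 active = duplicate-averaged calcium response above the buffer-only control mean plus 5 SD of those controls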;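 also: integrated fluorescence ratio F max minus min over baseline F0; higher response in RGS4-induced cells means RGS4 inhibition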
RGS4 uninduced: non-induced cell nonspecific activity of RGS4 inhibitors; shares compounds with RGS4 inh; HEK293 M3R non-induced, carbachol calcium Fluo-4; submaximal (EC20) carbachol stimulus; buffer wells 0%, carbachol control wells 100%; activity (percent), % at 10 µM; 1,900 compounds, 20% hits; call rule not given here;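 also: RGS4 induction absent so cells express M3R without RGS4; higher means more calcium signal and flags a non-specific hit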
RGS4 inh ctr2: second RGS4 inhibitor counter-screen in uninduced cells lacking carbachol. shares compounds with RGS4 inh. HEK293 M3R/RGS4 non-induced, Fluo-4 calcium, no carbachol; normalised: buffer wells 0%, carbachol wells 100%. calcium response (agonist-mode artifact), % at 10 µM. 1,900 compounds, 22% hits. AID 493001;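 active = duplicate-averaged calcium rise in uninduced cells above buffer wells' mean plus 5 SD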
A number is an active result; n = inactive; x = no result given. In the library only some 4.5% were active in any assay of this set; here they are far more common.

SMILES	MrgX1 antag	PHOSPHO1 inh	MrgX1 allo act	RGS4 inh	MrgX1 agonist	RGS4 act	RGS4 inh valid	RGS4 uninduced	RGS4 inh ctr2
Cc1ccccc1-c1nc2sc3c(c2c(=O)o1)CCC3	n	n	n	n	n	n	x	x	x
COc1ccc(-c2cc(C(=O)Nc3ccc(S(=O)(=O)Nc4onc(C)c4C)cc3)c3ccccc3n2)cc1	n	n	n	n	n	n	x	x	x
CC(C(=O)Nc1sc2c(c1C(=O)NCC1CCCO1)CCC2)N1C(=O)c2ccccc2C1=O (stereo not drawn)	n	n	n	n	n	n	x	x	x
Oc1ccc(Nc2nnc(-c3ccc(O)cc3)c3ccccc23)cc1	n	n	n	n	n	n	x	x	x
O=C1/C(=C\c2ccccn2)SC(=S)N1c1ccc(S(=O)(=O)Nc2nccs2)cc1	n	n	n	5.88	n	n	20.5%	n	n
O=C(Nc1cccc(Cl)c1)Nc1cccc(Cl)c1	n	n	n	n	n	n	x	x	x
CCOc1ccc(C(=O)NCC(=O)OCc2cc([N+](=O)[O-])cc3c2OCOC3)cc1OCC	n	n	n	n	n	n	x	x	x
Cc1ccc(-c2cc(-c3ccccc3)nc(Cl)n2)cc1	n	n	n	n	n	n	x	x	x
COc1cccc(/C=C/C(=C2/C(=O)N(c3ccccc3)N=C2C)c2ccc(C)cc2)c1OC	n	n	n	n	n	n	x	x	x
CC(=O)Nc1ccc(NC(=O)C(C)Sc2nc3nc(C)cc(C)n3n2)cc1 (stereo not drawn)	n	x	n	n	n	n	x	x	x
CCOC(=O)C(C(=O)Nc1ccc(C)cc1)C1CCCCC1 (stereo not drawn)	n	n	n	n	n	n	x	x	x
N#C/C(=C/c1ccc(O)c(O)c1)C(=O)NCc1ccc(Cl)cc1	n	n	13.1	7.59	n	n	n	n	n
Cc1nn(CC(=O)Nc2nnc(C(C)C)s2)c(=O)c2ccccc12	n	n	n	n	n	n	x	x	x
O=C(CC(SCCO)c1ccc([N+](=O)[O-])cc1)c1ccco1 (stereo not drawn)	n	n	n	5.4	n	n	11%	n	n
CN(c1ccccc1)c1ccc(/C=C/[N+](=O)[O-])cc1	n	n	n	6.08	n	n	32.5%	n	108.0%
Cc1nn(C)cc1S(=O)(=O)Nc1ccc(C(F)(F)F)cc1	n	n	n	n	n	n	x	x	x
CCC1S/C(=N/N=C/c2cccs2)NC1=O (stereo not drawn)	n	n	n	n	n	n	x	n	n
CCN(CC)C(=S)Nc1cc(C(=O)OC)ccc1C(=O)OC	n	n	n	n	n	n	x	x	x
Cc1ccc(/C=N/NC(=O)NC2CCCCC2)o1	n	n	n	n	n	n	x	x	x
Cc1cc(C(F)(F)F)c(C#N)c(SCC(=O)Nc2nc3ccccc3s2)n1	n	n	n	n	n	n	x	x	x
NC(=O)CC(NC(=O)c1cccc(Br)c1)c1ccc(N2CCC(N3CCCC3)CC2)c([N+](=O)[O-])c1 (stereo not drawn)	n	n	n	n	n	n	x	x	x
CCn1nc(NS(=O)(=O)c2ccc(F)cc2)c2cc3cccc(C)c3nc21	n	n	n	n	n	n	n	n	n
Cc1cccc2c1NC(=O)C2(c1ccc(O)cc1)c1ccc(O)cc1	n	n	n	8.6	n	n	10%	n	n
CCCn1c(SCC(=O)NCCc2ccccc2)nnc1C(C)C	n	n	n	n	n	n	x	x	x
COc1cc(/C=C2\SC(=S)N(NS(=O)(=O)c3ccc(C)cc3)C2=O)cc(OC)c1OC	n	n	n	n	n	n	x	x	x
SMILES	MrgX1 antag	PHOSPHO1 inh	MrgX1 allo act	RGS4 inh	MrgX1 agonist	RGS4 act	RGS4 inh valid	RGS4 uninduced	RGS4 inh ctr2
Cc1cc(OC(=O)C(C)(C)C)c([N+](=O)[O-])c(=O)[nH]1	n	n	n	n	n	n	x	x	x
CCOC(=O)C1=C(C)NC(=O)NC1c1c(O)ccc2ccccc12 (stereo not drawn)	n	n	n	n	n	n	x	x	x
CCc1nnc(NS(=O)(=O)c2ccc(N=Cc3c(C)[nH]n(-c4ccc(Cl)cc4)c3=O)cc2)s1	n	n	n	n	n	n	x	n	n
O=C(NC(Nc1nc2ccc([N+](=O)[O-])cc2s1)(C(F)(F)F)C(F)(F)F)c1cccnc1	n	n	n	n	n	n	x	x	x
CSc1n[nH]c2nc3c(c(=O)n12)C1(CCCCC1)Cc1ccccc1-3	n	n	n	4.7	n	n	12%	n	n
CCc1nc(SCC(=O)c2cc(C)ccc2C)n[nH]1	n	n	n	n	n	n	x	x	x
COc1ccccc1N(C)C(=O)c1cc(S(=O)(=O)N2CCCC2)cn1C	n	n	n	n	n	n	x	x	x
CC(=O)Nc1nc(-c2ccc3ccccc3c2)cs1	n	n	n	5.13	n	n	n	n	n
Cc1ccc(OCC(=O)NNC(=O)c2cccnc2)cc1C	n	n	n	n	n	n	x	x	x
CCC(C)(C)NC(=O)c1ccc2c(c1)N(CC(=O)N1CCCC1)C(=O)C(C)(C)O2	n	n	n	n	n	n	x	x	x
O=C(c1cc(COc2ccc3ncccc3c2)on1)N1CCCC(O)C1 (stereo not drawn)	n	n	n	n	n	n	x	x	x
Oc1ccc(Nc2nc(-c3ccc4ccccc4c3)cs2)cc1	n	n	n	40.7	n	n	84.5%	88.5%	n
Cc1cc(C)c2sc(N(CCCN(C)C)C(=O)c3ccc(S(=O)(=O)N4CCCc5ccccc54)cc3)nc2c1	n	x	n	n	n	n	x	x	x
O=C1NC(c2ccc(-c3ccccc3[N+](=O)[O-])o2)C(C(=O)c2ccc(F)cc2)C(O)(C(F)(F)F)N1 (stereo not drawn)	n	n	n	n	n	n	x	31.5%	7.5%
O=C(Nc1ccc2nc3n(c(=O)c2c1)CCCCC3)c1c(F)ccc([N+](=O)[O-])c1F	n	n	n	5.2	37	n	33%	n	12%
COc1ccc(Nc2nc(N3CCCC3)nc(N3CCCC3)n2)c(OC)c1	n	n	n	n	n	n	n	n	n
COc1cc(-c2nnc(NC(=O)c3ccco3)o2)cc(OC)c1OC	n	x	n	n	n	n	x	x	x
O=C(NC1CCCCC1)C(c1ccco1)N(Cc1ccco1)C(=O)c1ccco1 (stereo not drawn)	n	n	n	n	n	n	x	x	x
CC(=O)N1N=C(c2c(-c3ccccc3)c3cc(Br)ccc3[nH]c2=O)CC1c1ccco1 (stereo not drawn)	n	n	n	7.49	n	n	20.5%	n	n
COc1ccc(OC)c(C2CC(c3c(-c4ccccc4)c4cc(Cl)ccc4[nH]c3=O)=NN2S(C)(=O)=O)c1 (stereo not drawn)	n	n	n	n	n	n	x	49%	36%
O=c1[nH]c(/C=C/c2ccccc2)c([N+](=O)[O-])c(=O)[nH]1	n	n	n	5.7	n	n	22.5%	n	n
